According to ChEMBL document CHEMBL1136784, “Synthesis and biological evaluation of 14-alkoxymorphinans. 18. N-substituted 14-phenylpropyloxymorphinan-6-ones with unanticipated agonist properties: extending the scope of common structure-activity relationships” (J Med Chem, 2003):
“And” between values parts separate entries of the source, which are not always exact repeats. Equal values may be shown once.

Tests used:
[1] = biological target: Kappa-type opioid receptor (Homo sapiens, UniProt P41145); assay: biochemical; format: cell-based, CHO
Kappa-type opioid receptor, sequence (P41145 whole entry): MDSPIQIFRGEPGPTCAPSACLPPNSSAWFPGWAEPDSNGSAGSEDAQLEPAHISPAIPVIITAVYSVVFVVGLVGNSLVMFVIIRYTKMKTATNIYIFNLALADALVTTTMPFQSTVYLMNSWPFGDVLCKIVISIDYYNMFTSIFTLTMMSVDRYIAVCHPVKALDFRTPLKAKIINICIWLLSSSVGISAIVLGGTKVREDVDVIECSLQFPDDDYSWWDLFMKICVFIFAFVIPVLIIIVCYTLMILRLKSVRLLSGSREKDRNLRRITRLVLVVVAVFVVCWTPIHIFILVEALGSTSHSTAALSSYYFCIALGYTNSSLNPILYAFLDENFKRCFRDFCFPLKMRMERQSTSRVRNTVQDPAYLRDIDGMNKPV

[2] = Selectivity ratio was determined; set-up: reference not given here
[3] = biological target: Delta-type opioid receptor (Rattus norvegicus, UniProt P33533); assay: In vitro binding affinity at opioid receptor delta 1 was determined in C6 rat glioma cells using [3H]Ile5,6 deltorphin II; format: cell-based
Delta-type opioid receptor, sequence (P33533 whole entry): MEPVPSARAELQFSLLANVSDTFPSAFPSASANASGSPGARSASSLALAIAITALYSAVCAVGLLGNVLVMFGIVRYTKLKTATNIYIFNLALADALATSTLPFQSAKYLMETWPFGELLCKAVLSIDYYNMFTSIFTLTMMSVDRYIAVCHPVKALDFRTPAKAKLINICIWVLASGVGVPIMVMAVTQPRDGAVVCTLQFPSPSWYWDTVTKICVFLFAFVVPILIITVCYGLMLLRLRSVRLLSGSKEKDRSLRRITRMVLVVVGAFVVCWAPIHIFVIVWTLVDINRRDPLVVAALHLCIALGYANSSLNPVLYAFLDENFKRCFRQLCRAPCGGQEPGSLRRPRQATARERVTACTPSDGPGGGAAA

[4] = In vivo antinociceptive activity was determined upon subcutaneous administration in the mouse tail-flick test; format: functional; details: sc
Method in brief: (§1)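 Male ICR mice weighing 20-30 g, each animal tested only once. Drugs were given subcutaneously at a minimum of 3 doses, with 6-10 mice per dose. Assay procedures followed earlier published methods and their modifications.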

Mu-type opioid receptor = Mu-type opioid receptor (Rattus norvegicus, UniProt P33535); assay: In vitro binding affinity at opioid receptor mu 1 was determined in C6 rat glioma cells using [3H]DAMGO; format: cell-based
Mu-type opioid receptor, sequence (P33535 whole entry): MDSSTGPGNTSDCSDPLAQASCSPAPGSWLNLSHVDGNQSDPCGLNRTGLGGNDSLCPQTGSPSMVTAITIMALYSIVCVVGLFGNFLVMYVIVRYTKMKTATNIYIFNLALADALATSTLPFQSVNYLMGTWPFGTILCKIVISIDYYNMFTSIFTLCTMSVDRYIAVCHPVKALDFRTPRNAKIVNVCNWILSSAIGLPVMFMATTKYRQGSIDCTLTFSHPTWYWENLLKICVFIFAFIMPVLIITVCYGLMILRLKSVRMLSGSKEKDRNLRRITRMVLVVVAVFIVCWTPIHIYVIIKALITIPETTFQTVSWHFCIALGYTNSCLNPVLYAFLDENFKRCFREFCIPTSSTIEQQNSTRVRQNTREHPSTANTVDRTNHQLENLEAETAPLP

[5] = biological target: Opioid receptors; mu and delta (Mus musculus) (UniProt P42866+P32300); assay: In vivo antinociceptive activity was determined upon subcutaneous administration in the mouse paraphenylquinone writhing test; format: functional, organism-based
Opioid receptors; mu and delta (Mus musculus), sequence (P32300 whole entry, looked up): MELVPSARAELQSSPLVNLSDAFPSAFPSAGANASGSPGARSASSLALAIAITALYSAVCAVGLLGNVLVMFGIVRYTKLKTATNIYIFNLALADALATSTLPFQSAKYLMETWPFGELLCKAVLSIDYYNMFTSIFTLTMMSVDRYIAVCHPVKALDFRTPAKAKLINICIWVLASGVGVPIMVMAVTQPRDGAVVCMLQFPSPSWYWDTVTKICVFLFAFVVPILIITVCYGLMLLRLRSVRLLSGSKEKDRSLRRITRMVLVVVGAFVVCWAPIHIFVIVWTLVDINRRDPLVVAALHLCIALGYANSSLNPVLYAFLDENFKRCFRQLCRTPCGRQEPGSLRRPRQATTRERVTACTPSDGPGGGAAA
Opioid receptors; mu and delta (Mus musculus), sequence (P42866 whole entry, looked up): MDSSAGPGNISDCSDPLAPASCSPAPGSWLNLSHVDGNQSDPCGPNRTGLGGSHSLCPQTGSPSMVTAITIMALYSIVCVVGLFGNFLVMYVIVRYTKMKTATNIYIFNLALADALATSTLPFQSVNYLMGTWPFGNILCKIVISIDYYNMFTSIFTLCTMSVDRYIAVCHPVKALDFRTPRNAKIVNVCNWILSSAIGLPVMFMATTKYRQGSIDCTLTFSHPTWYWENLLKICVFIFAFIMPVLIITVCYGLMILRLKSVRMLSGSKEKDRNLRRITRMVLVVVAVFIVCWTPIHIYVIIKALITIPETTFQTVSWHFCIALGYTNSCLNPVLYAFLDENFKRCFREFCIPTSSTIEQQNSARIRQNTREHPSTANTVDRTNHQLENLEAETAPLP
Method in brief: as §1

SMILES | Ki [1] [nM] | Ratio [2] | Ki [3] [nM] | ED50 [4] [µg/kg] | Ki (Mu-type opioid receptor) [nM] | ED50 [5] [µg/kg]
O=C1CC[C@@]2(OCCCc3ccccc3)[C@H]3Cc4ccc(O)c5c4[C@@]2(CCN3CC2CCC2)[C@H]1O5 | 0.49 | 1.96 and 1.84 | 0.46 | 8 | 0.25 | –
O=C1CC[C@@]2(OCCCc3ccccc3)[C@H]3Cc4ccc(O)c5c4[C@@]2(CCN3CC2CC2)[C@H]1O5 | 0.41 | – | – | 3 | – | 6
COc1ccc2c3c1O[C@H]1C(=O)CC[C@@]4(OCCCc5ccccc5)[C@@H](C2)N(CCc2ccccc2)CC[C@]314 | – | – | – | 80 | – | –
COc1ccc2c3c1O[C@H]1C(=O)CC[C@@]4(OCCCc5ccccc5)[C@@H](C2)N(CC2CCCO2)CC[C@]314 (stereo partly specified) | 61.4 | – | 6.2 | 760 | 3.8 | –
O=C1CC[C@@]2(OCCCc3ccccc3)[C@H]3Cc4ccc(O)c5c4[C@@]2(CCN3CC2CCCO2)[C@H]1O5 (stereo partly specified) | 0.08 | 0.4 and 0.45 | 0.09 | 7 | 0.2 | 2
CN1CC[C@]23c4c5ccc(O)c4O[C@H]2[C@@H](O)C=C[C@H]3[C@H]1C5 [MORPHINE] | – | – | – | 1900 | – | 400
O=C1CC[C@@]2(OCCCc3ccccc3)[C@H]3Cc4ccc(O)c5c4[C@@]2(CCN3CCc2ccccc2)[C@H]1O5 | – | – | – | 110 | – | –
CO[C@@]12CCC(=O)[C@]3(C)Oc4c(O)ccc5c4[C@@]31CCN(C)[C@@H]2C5 | 304 | – | 40.9 | 30 | 0.023 | 9
C=CCN1CC[C@]23c4c5ccc(O)c4O[C@H]2C(=O)CC[C@@]3(OCCCc2ccccc2)[C@H]1C5 | 0.11 | – | 0.26 | 6 | – | –
CCCN1CC[C@]23c4c5ccc(O)c4O[C@H]2C(=O)CC[C@@]3(OCCCc2ccccc2)[C@H]1C5 | 0.37 | 4.11 and 10.3 | 0.93 | 2 | 0.09 | 0.9
